Screens (PubChem BioAssay)
ADAM17 inh: ADAM17 inhibitors, primary screen, biochemical, QFRET; hit rate 0.83% among 370,000; recombinant ADAM17, EDANS/DABCYL FRET peptide cleavage; inhibition, % at 6.95 µM; AID 720648, 2013;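 active = inhibition above the mean of compounds lying between control limits plus 3 SD, set per campaign, cut at about 8.5% in these data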;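 also: 0% = DMSO-only wells as the low control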
CendR NRP1 mod: modulators of CendR peptide binding to NRP-1, primary screen, biochemical, fluorescence polarization, uHTS; Neuropilin-1 (Homo sapiens), O14786; FAM-RPARPAR peptide binding to NRP-1; inhibition, % at 25 µM; hit rate 0.85% among 360,000; AID 602438, 2012;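 active = inhibition or corrected inhibition above about 18%, plus a signal ratio from 0.5 to 1.5, limit read from the data, passing the limit was not always enough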
FAS TE block: FAS thioesterase domain inhibitors, primary screen, biochemical, fluorescence intensity, uHTS; recombinant FAS-TE, OMFH fluorogenic substrate, fluorescence endpoint; inhibition, % at 15 µM; hit rate 0.67% among 360,000;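 active = compounds whose normalised, plate-corrected inhibition of enzyme fluorescence in the single-dose primary screen is 50% or more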;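 also: 0% = DMSO with enzyme and 100% = substrate without enzyme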
CaV13 ICDI inh: Disruptors of the CACNA1D IQ motif to Ca2+-dependent inactivation inhibitor domain association, primary screening, Förster resonance energy transfer in intact living …. HEK cells, CFP/YFP FRET ICDI-IQ, plate reader, 10 min; percent FRET-ratio fall versus neutral wells. inhibition, % at 12.3 µM. hit rate 0.098% among 340,000. AID 743397;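 active = mean replicate inhibition of at least 30% and at least 1% of replicates passing that level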;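 also: 0% = median of the neutral control wells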
ADAM10 inh: human ADAM10 inhibitors, primary screen, biochemical, QFRET, HTS | Disintegrin and metalloproteinase domain-containing protein 10 (Homo sapiens), O14672 | recombinant ADAM10, EDANS/DABCYL FRET peptide cleavage, 3 h | inhibition, % at 7 µM | hit rate 0.62% among 370,000;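 active = inhibition above a per-campaign cutoff equal to the mean of compounds falling between control-based bounds plus 3 SD, cut at about 20% in these data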;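 also: 0% = DMSO wells while the 100% control is not disclosed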
Arr AP2 block: inhibitors of beta-arrestin/AP2 binding, primary screen, biochemical, GPCR trafficking, flow cytometry. beta-arrestin 1 C-terminal peptide binding to AP2 beta2-adaptin appendage (human). FITC-arrestin peptide / GST-AP2 beads; AP2 beta2 appendage carries R879A mutation. inhibition, % at 10 µM. hit rate 0.31% among 340,000;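 active = inhibition above a set limit, near 3 SD of compounds lacking own fluorescence, cut at about 54% in these data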;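 also: plate controls were DMSO wells for no effect and 5 µM unlabelled arrestin peptide for full effect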
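System: GST-AP2 R879A glutathione beads | Also added: FITC-arrestin peptide, 50 nM | Times: 12 min plus 1 h, RT | Signal: Bead flow cytometry, FITC channel | Buffer or medium: PBS with 0.05% Tween 20 and 0.1% BSA | Read-out basis: Percent drop in bead-associated FITC signal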
ADAM10 confirm: human ADAM10 inhibitors, confirmation, biochemical, QFRET, triplicate. inhibition, % at 6.95 µM. ADAM10 QFRET peptide cleavage, EDANS fluorescence. shares compounds with ADAM10 inh. hit rate 1% among 2,100;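 active = inhibition above about 20% chosen separately for each screening run, limit read from the data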;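 also: 0% = DMSO wells and 100% = marimastat wells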
ADAM17 ctr: ADAM17 inhibitors, counter-screen for ADAM10 exosite inhibitor project, biochemical, QFRET, high throughput. shares compounds with ADAM10 inh. hit rate 0.5% among 2,100. ADAM17 QFRET peptide cleavage, EDANS fluorescence. inhibition, % at 6.95 µM;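 active = mean triplicate inhibition above the solvent-only control wells' mean plus 3 SD, cut at about 12% in these data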;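 also: 0% = DMSO wells and 100% = marimastat wells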
An asterisk follows results filed as active. Hits are enriched below; roughly 2.9% of the tested compounds scored in any of these assays.

`COc1ccc(NC(=O)CSc2nc3c([nH]c4ccccc43)c(=O)n2C)cc1` gave ADAM17 inh 0, CendR NRP1 mod -12, FAS TE block -6, CaV13 ICDI inh -5, ADAM10 inh 57*, Arr AP2 block 2, ADAM10 confirm 4 and ADAM17 ctr 0.
CC1CCCCC1NC(=O)C1CC(=O)N(Cc2ccccc2)C1 (centres undefined) was read as ADAM17 inh -6, CendR NRP1 mod -3, FAS TE block -4, ADAM10 inh 54*, Arr AP2 block -18, ADAM10 confirm 0 and ADAM17 ctr 1.
Screening NS(=O)(=O)c1ccc(CCNC(=O)COC(=O)/C=C/c2cc(Br)ccc2F)cc1 returned ADAM17 inh -3, CendR NRP1 mod -23, FAS TE block -4, CaV13 ICDI inh -19 and ADAM10 inh -11.
CCCCCCCCN1C(=O)[C@@H](CC(=O)NCc2cccc3ccccc23)C[C@@]2(C(=O)OC)C1=C[C@H](COCc1ccccc1)O[C@@H]2C was read as ADAM17 inh 3 and ADAM10 inh 5.
`C=CCN1[C@@H](CC(C)C)COc2cccc(NCCCN3CCOCC3)c2S1(=O)=O` gave ADAM17 inh -4, CaV13 ICDI inh -6 and ADAM10 inh -9.
CN(C)c1ccc(C(=O)/C=C/c2ccccc2)cc1 was read as ADAM17 inh 5, CendR NRP1 mod -13, FAS TE block -2, CaV13 ICDI inh -13 and ADAM10 inh 7.
Screening O=C(COc1ccc(-c2nnco2)cc1)Nc1c(F)cccc1F returned ADAM17 inh 0, CendR NRP1 mod 5, FAS TE block -3, CaV13 ICDI inh -6, ADAM10 inh 84*, Arr AP2 block -4, ADAM10 confirm -1 and ADAM17 ctr 0.
For C[C@@H]1CN([C@H](C)CO)S(=O)(=O)c2ccc(C#Cc3ccccc3)cc2O[C@H]1CN(C)C(=O)Nc1ccc2c(c1)OCO2 the results were ADAM17 inh 6, CendR NRP1 mod -15, FAS TE block 30, CaV13 ICDI inh -6, ADAM10 inh 20*, ADAM10 confirm 9 and ADAM17 ctr 3.
CC(C)(C)OC(=O)NCc1ccc(CNC(=O)c2nc[nH]c2C(=O)NCc2ccccc2)cc1 was read as ADAM17 inh 8, CendR NRP1 mod 5, FAS TE block 7, CaV13 ICDI inh -6, ADAM10 inh 21*, Arr AP2 block 20, ADAM10 confirm 3 and ADAM17 ctr 0.
Nc1nonc1-n1nnc(C(=O)N/N=C/c2cc(Cl)ccc2O)c1CN1CCCCCC1 was read as ADAM17 inh -3, CendR NRP1 mod -8, FAS TE block 19, CaV13 ICDI inh -1, ADAM10 inh -12 and Arr AP2 block -1.
For CN(Cc1ccccc1)C(=O)c1ccc(NC(=O)Cc2ccc(NC(=O)C3CCN(C(=O)C4CC4)CC3)cc2)cc1 the results were ADAM17 inh 1, CaV13 ICDI inh -9 and ADAM10 inh -4.
O=C(COC(=O)C1CCN(c2ccc(C(F)(F)F)cn2)CC1)Nc1ccc(Cl)cc1 was read as ADAM17 inh 7, CendR NRP1 mod 3, FAS TE block 30, CaV13 ICDI inh -5, ADAM10 inh 27*, Arr AP2 block 26, ADAM10 confirm 9 and ADAM17 ctr 4.
`Cc1ccc(S(=O)(=O)N2CCOCC2)cc1C(=O)N1CCN(S(=O)(=O)c2ccccc2F)CC1` gave ADAM17 inh -2, CendR NRP1 mod 12, FAS TE block -5, CaV13 ICDI inh -5, ADAM10 inh -3 and Arr AP2 block 8.
Screening CCOC(=O)C1CCN(S(=O)(=O)c2cccc(C(=O)Nc3ccccc3)c2)CC1 returned ADAM17 inh -2, CendR NRP1 mod 16, FAS TE block 8, CaV13 ICDI inh -6, ADAM10 inh 0 and Arr AP2 block 24.
Screening NC(=O)C1CCN(C2=C(NS(=O)(=O)c3ccccc3)C(=O)c3ccccc3C2=O)CC1 returned ADAM17 inh -3, CendR NRP1 mod 4, FAS TE block -3, CaV13 ICDI inh -5, ADAM10 inh -5 and Arr AP2 block 17.
Screening O=C(Nc1ccc(N2CCCC2)cc1)c1ccc(Br)cc1 returned ADAM17 inh -7, CendR NRP1 mod -3, FAS TE block -10, CaV13 ICDI inh -3, ADAM10 inh 25*, Arr AP2 block -2, ADAM10 confirm 1 and ADAM17 ctr 1.
CCOC(=O)/C(=C\Nc1cccc(OCc2ccccc2)c1)NC(=O)c1ccccc1 was read as ADAM17 inh 1, CaV13 ICDI inh -12 and ADAM10 inh 3.
`O=C(/C=C(\Nc1ccc(Cl)c(C(F)(F)F)c1)c1ccccc1)c1ccccc1` gave ADAM17 inh -1 and ADAM10 inh -2.
Screening O=S(=O)(Nc1ccc(Br)cc1)c1cccc2cccnc12 returned ADAM17 inh 3, CendR NRP1 mod -13, FAS TE block 4, CaV13 ICDI inh -17, ADAM10 inh 3 and Arr AP2 block -5.
NC(=O)c1ccsc1NC(=O)CS(=O)(=O)c1ccccc1 was read as ADAM17 inh -1, CendR NRP1 mod -2, FAS TE block -7, CaV13 ICDI inh -16, ADAM10 inh 84*, Arr AP2 block -15, ADAM10 confirm 0 and ADAM17 ctr 0.
For COc1ccc(-c2csc(C(O)(c3ccccc3)C(F)(F)F)n2)cc1 (centres undefined) the results were ADAM17 inh 8, CendR NRP1 mod -7, FAS TE block 26, CaV13 ICDI inh -5 and ADAM10 inh 19.
